Reference: ChEMBL document CHEMBL1926632, “Cytotoxic triterpenoid saponins from Lysimachia clethroides” (J Nat Prod, 2011)

Columns and labels:
Format in all cases: functional, cell-based
HT-29 = experiment: Cytotoxicity against human HT-29 cells by MTT assay
Summary of the method: (§1)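 MTT read-out following a previously published method. Cell origins: HT-29 colon cancer, HePG2 hepatoma, BGC-823 gastric cancer, A549 lung epithelial, A375 amelanotic melanoma, all human. Paclitaxel served as positive control in the same panel.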

HepG2 = experiment: Cytotoxicity against human HepG2 cells by MTT assay; summary of the method: as §1
A-375 = experiment: Cytotoxicity against human A375 cells by MTT assay; summary of the method: as §1
BGC-823 = experiment: Cytotoxicity against human BGC823 cells by MTT assay; summary of the method: as §1
A549 = experiment: Cytotoxicity against human A549 cells by MTT assay; summary of the method: as §1

| SMILES | IC50 (HT-29) [nM] | IC50 (HepG2) [nM] | IC50 (A-375) [nM] | IC50 (BGC-823) [nM] | IC50 (A549) [nM] |
| --- | --- | --- | --- | --- | --- |
| C[C@@H]1O[C@@H](O[C@H]2[C@H](O[C@H]3CO[C@@H](O[C@H]4CC[C@]5(C)[C@H]6CC[C@]78OC[C@@]9(CCC(C)(C)C[C@H]97)[C@H](O)C[C@@]8(C)[C@]6(C)CC[C@H]5C4(C)C)[C@H](O[C@@H]4O[C@H](CO)[C@@H](O)[C@H](O)[C@H]4O)[C@H]3O)O[C@H](CO)[C@@H](O)[C@@H]2O)[C@H](O)[C@H](O)[C@H]1O | 1960 | 990 | 2130 | 2070 | 1950 |
| CC1(C)[C@@H](O[C@@H]2OC[C@H](O[C@@H]3O[C@H](CO)[C@@H](O)[C@H](O)[C@H]3O)[C@H](O)[C@H]2O[C@@H]2O[C@H](CO)[C@@H](O)[C@H](O)[C@H]2O)CC[C@]2(C)[C@H]3CC[C@]45OC[C@@]6(CC[C@](C)(CO)C[C@H]64)[C@H](O)C[C@@]5(C)[C@]3(C)CC[C@@H]12 [ARDISIANOSIDE E] | 1810 | 750 | 1710 | 1140 | 2470 |
| C[C@@H]1O[C@@H](O[C@H]2[C@H](O[C@H]3CO[C@@H](O[C@H]4CC[C@]5(C)[C@H]6CC[C@]78OC[C@@]9(CCC(C)(C)C[C@H]97)C(=O)C[C@@]8(C)[C@]6(C)CC[C@H]5C4(C)C)[C@H](O[C@@H]4O[C@H](CO)[C@@H](O)[C@H](O)[C@H]4O)[C@H]3O)O[C@H](CO)[C@@H](O)[C@@H]2O)[C@H](O)[C@H](O)[C@H]1O [CLETHROIDOSIDE C] | 1990 | 1480 | 1140 | 1930 | 2620 |
| CC1(C)CC[C@]23CO[C@@]4(CC[C@@H]5[C@@]6(C)CC[C@H](O[C@@H]7OC[C@H](O[C@@H]8O[C@H](CO)[C@@H](O)[C@H](O)[C@H]8O[C@@H]8OC[C@@H](O)[C@H](O)[C@H]8O)[C@H](O)[C@H]7O[C@@H]7O[C@H](CO)[C@@H](O)[C@H](O)[C@H]7O)C(C)(C)[C@@H]6CC[C@@]5(C)[C@]4(C)CC2=O)[C@@H]3C1 [CLETHROIDOSIDE D] | 1980 | 1730 | 1910 | 1360 | 2360 |
| CC(=O)OC[C@H]1O[C@@H](O[C@H]2[C@H](O[C@H]3CC[C@]4(C)[C@H]5CC[C@]67OC[C@@]8(CCC(C)(C)C[C@H]86)[C@H](O)C[C@@]7(C)[C@]5(C)CC[C@H]4C3(C)C)OC[C@H](O[C@@H]3O[C@H](CO)[C@@H](O)[C@H](O)[C@H]3O[C@@H]3O[C@@H](C)[C@H](O)[C@@H](O)[C@H]3O)[C@@H]2O)[C@H](O)[C@@H](O)[C@@H]1O [CLETHROIDOSIDE E] | 1400 | 6260 | > 10000 | 8050 | > 10000 |
| CC(=O)O[C@H]1[C@H](OC(C)=O)[C@]23CO[C@@]4(CC[C@@H]5[C@@]6(C)CC[C@H](O[C@@H]7OC[C@H](O[C@@H]8O[C@H](CO)[C@@H](O)[C@H](O)[C@H]8O[C@@H]8OC[C@@H](O)[C@H](O)[C@H]8O)[C@H](O)[C@H]7O[C@@H]7O[C@H](CO)[C@@H](O)[C@H](O)[C@H]7O)C(C)(C)[C@@H]6CC[C@@]5(C)[C@]4(C)C[C@H]2O)[C@@H]3CC1(C)C [CLETHROIDOSIDE F] | 2040 | 1260 | 2190 | 1950 | 2280 |
| CC1(C)CC[C@]23CO[C@@]4(CC[C@@H]5[C@@]6(C)CC[C@H](O[C@@H]7OC[C@H](O[C@@H]8O[C@H](CO)[C@@H](O)[C@H](O)[C@H]8O[C@@H]8OC[C@@H](O)[C@H](O)[C@H]8O)[C@H](O)[C@H]7O[C@@H]7O[C@H](CO)[C@@H](O)[C@H](O)[C@H]7O)C(C)(C)[C@@H]6CC[C@@]5(C)[C@]4(C)C[C@H]2O)[C@@H]3C1 [LYSIKOKIANOSIDE 1] | 1960 | 1000 | 1940 | 1750 | 1910 |
| CC(=O)O[C@H]1C(=O)[C@@]2(C)[C@H]([C@H](OC(=O)c3ccccc3)[C@]3(O)C[C@H](OC(=O)[C@H](O)[C@@H](NC(=O)c4ccccc4)c4ccccc4)C(C)=C1C3(C)C)[C@]1(OC(C)=O)CO[C@@H]1C[C@@H]2O [PACLITAXEL] | 3.94 | 4.4 | 4.9 |  | 44.9 |
